These results are taken from ChEMBL document CHEMBL4818997, “Synthesis and structure-activity studies of novel anhydrohexitol-based Leucyl-tRNA synthetase inhibitors” (Eur J Med Chem, 2021).

For assay [1], the system named is Staphylococcus aureus. As to the kind of experiment: Antibacterial activity against Staphylococcus aureus ATCC6538 at 64 uM measured after 17 hrs by resazurin based flourimetric assay. Type of assay: functional, organism-based. The procedure, abridged:
(§1)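 Bacteria grown in Mueller Hinton broth at 37 °C, inoculum 5×10^3 CFU/ml. […] After 17 h, resazurin was added for 1/2 h and fluorescence read (ex 550/em 590 nm). Results are % growth reduction versus untreated and medium-only wells.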
(In general: Resazurin is reduced to fluorescent resorufin, in cell work by metabolically active cells.)

The next assay has as its system Candida albicans. As to the kind of experiment: Antifungal activity against Candida albicans at 64 uM measured after 17 hrs by resazurin based flourimetric assay. Type of assay: functional, organism-based. The method, boiled down: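 Compounds were 4-fold serially diluted in RPMI with 1% DMSO background, from 64.0 µM down to 3.9×10^-3 µM. Miconazole 0.25 µM served as positive control.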

The target in a further assay is Leucine--tRNA ligase (Escherichia coli (strain K12), UniProt P07813). As to the kind of experiment: Inhibition of recombinant Escherichia coli LeuRS assessed as inhibition of 14C-radiolabelled leucine transfer to tRNA leucine preincubated for 10 mins followed by addition of ATP and measured after 4 mins by Scintillation counting method. The settings on record: read-out: Ki(app).

Assay [2] concerns Mycobacterium tuberculosis. As to the kind of experiment: Antibacterial activity against Mycobacterium tuberculosis H37Ra […] assessed as inhibition of bacterial growth at 128 uM measured after 17 hrs by resazurin based flourimetric assay. Type of assay: functional. The method, boiled down: (§2)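 M. tuberculosis H37Ra cultured in 7H9 + 10% OADC at 37 °C. Compounds serially pre-diluted 2-fold in DMSO, then diluted in water, final DMSO <1%, top concentration 128 µM. Inoculum 5×10^3 CFU/ml. After 17 h, resazurin added, 1/2 h at 37 °C, fluorescence read (ex 550/em 590 nm). Growth expressed as % reduction versus untreated and medium controls; IC50 derived.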

The subject of assay [3] is Escherichia coli. As to the kind of experiment: Antibacterial activity against Escherichia coli ATCC8739 at 64 uM measured after 17 hrs by resazurin based flourimetric assay. Type of assay: functional, organism-based. The method, boiled down:
as §1

Assay [4] relates to Mycobacterium tuberculosis. As to the kind of experiment: Antibacterial activity against Mycobacterium tuberculosis H37Ra […] assessed as inhibition of bacterial growth measured after 17 hrs by resazurin based flourimetric assay. The format is functional, organism-based. The method, boiled down: as §2
Assay [5] concerns Staphylococcus aureus. As to the kind of experiment: Antibacterial activity against Staphylococcus aureus ATCC6538 assessed as inhibition of bacterial growth measured after 17 hrs by resazurin based flourimetric assay. Type of assay: functional, organism-based. Particulars: ATCC6538, 17 h. The method, boiled down: as §1
The subject of assay [6] is Escherichia coli. As to the kind of experiment: Antibacterial activity against Escherichia coli ATCC8739 assessed as inhibition of bacterial growth measured after 17 hrs by resazurin based flourimetric assay. The settings on record: ATCC8739, ATCC 8739, 17 h. Type of assay: functional, organism-based. The procedure, abridged: as §1

Calls of active or inactive are those of the source. No cut-off for these calls is given here.

Sequence of Leucine--tRNA ligase (P07813 whole entry): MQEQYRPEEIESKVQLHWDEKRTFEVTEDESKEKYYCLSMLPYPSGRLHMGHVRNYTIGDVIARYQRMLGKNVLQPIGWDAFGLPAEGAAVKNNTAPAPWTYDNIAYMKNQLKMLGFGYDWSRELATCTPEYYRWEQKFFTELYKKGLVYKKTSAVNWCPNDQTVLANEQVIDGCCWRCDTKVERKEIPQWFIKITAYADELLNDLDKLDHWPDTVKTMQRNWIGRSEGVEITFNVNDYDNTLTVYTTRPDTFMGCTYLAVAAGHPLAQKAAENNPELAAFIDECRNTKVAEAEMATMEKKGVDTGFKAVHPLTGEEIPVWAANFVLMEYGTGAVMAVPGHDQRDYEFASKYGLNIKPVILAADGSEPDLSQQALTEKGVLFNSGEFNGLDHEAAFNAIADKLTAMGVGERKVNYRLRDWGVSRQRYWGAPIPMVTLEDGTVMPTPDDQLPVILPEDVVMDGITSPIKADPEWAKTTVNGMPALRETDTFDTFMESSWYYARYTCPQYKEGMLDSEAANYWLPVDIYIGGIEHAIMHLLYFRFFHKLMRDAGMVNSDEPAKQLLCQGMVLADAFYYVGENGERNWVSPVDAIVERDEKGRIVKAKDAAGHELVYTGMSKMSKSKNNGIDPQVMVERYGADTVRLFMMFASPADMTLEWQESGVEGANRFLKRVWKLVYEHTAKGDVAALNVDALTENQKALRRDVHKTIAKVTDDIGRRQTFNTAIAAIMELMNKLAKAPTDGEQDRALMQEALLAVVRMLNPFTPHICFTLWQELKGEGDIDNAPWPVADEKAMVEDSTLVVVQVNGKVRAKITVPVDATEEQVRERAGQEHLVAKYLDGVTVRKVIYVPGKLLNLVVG

For the molecule `CC(C)C[C@H](N)C(=O)NS(=O)(=O)OC[C@H]1OC[C@@H](CCCn2cc(CCCCO)nn2)[C@H](O)[C@@H]1O`, the outcome with Staphylococcus aureus [1], in the assay with Candida albicans and with Escherichia coli [3] was inactive. At Leucine--tRNA ligase, the Ki was found to be 0.388 µM. Further, the inhibition at 128 µM in assay [2] turned out to be 23.2%.

In the case of `CC(C)C[C@H](N)C(=O)NS(=O)(=O)OC[C@H]1OC[C@@H](CCCn2cc(CNC(=O)c3ccccc3)nn2)[C@H](O)[C@@H]1O`, the outcome in the assay with Staphylococcus aureus [1], in the assay on Candida albicans and in the assay on Escherichia coli [3] was inactive. The Ki on Leucine--tRNA ligase amounted to 0.0313 µM.

In the case of `CC(C)C[C@H](N)C(=O)NS(=O)(=O)OC[C@H]1OC[C@@H](CCCn2cc(CCc3ccccc3)nn2)[C@H](O)[C@@H]1O`, the outcome in the assay with Staphylococcus aureus [1], in the assay with Candida albicans and with Escherichia coli [3] was inactive. For the same molecule, the Ki at Leucine--tRNA ligase came to 0.108 µM. In assay [2], the inhibition at 128 µM came to 38.2%.

`CC(C)C[C@H](N)C(=O)NS(=O)(=O)OC[C@H]1OC[C@@H](CCCn2cc(CNCc3ccccc3)nn2)[C@H](O)[C@@H]1O`: the outcome in the assay with Staphylococcus aureus [1], in the assay on Candida albicans and in the assay with Escherichia coli [3] was inactive. Also, the Ki at Leucine--tRNA ligase is 1.26 µM. In addition, the inhibition at 128 µM in assay [2] was determined as 12.1%.

As for `CCCCCCCCc1cn(CCC[C@@H]2CO[C@H](COS(=O)(=O)NC(=O)[C@@H](N)CC(C)C)[C@@H](O)[C@H]2O)nn1`, the result in the assay with Staphylococcus aureus [1], in the assay on Candida albicans and with Escherichia coli [3] was inactive. Besides, the Ki on Leucine--tRNA ligase came out at 0.0524 µM. Besides, the inhibition at 128 µM in assay [2] was determined as 4.26%.

As for `CC(C)C[C@H](N)C(=O)NS(=O)(=O)OC[C@H]1OC[C@@H](CCCn2cc(CN)nn2)[C@H](O)[C@@H]1O`, the outcome in the assay on Staphylococcus aureus [1], with Candida albicans and with Escherichia coli [3] was inactive. In addition, the Ki at Leucine--tRNA ligase turned out to be 2.97 µM. The inhibition at 128 µM in assay [2] came out at 9.44%.

`CC(C)C[C@H](N)C(=O)NS(=O)(=O)OC[C@H]1O[C@@H](CCn2nnc(-c3ccccc3)n2)[C@H](O)[C@@H]1O`: the result with Staphylococcus aureus [1], in the assay with Candida albicans and with Escherichia coli [3] was inactive. Besides, the Ki at Leucine--tRNA ligase is 0.0309 µM. For the same molecule, the inhibition at 128 µM in assay [2] was 49.8%.

Regarding `COc1c(N2C[C@@H]3CCCN[C@@H]3C2)c(F)cc2c(=O)c(C(=O)O)cn(C3CC3)c12` [MOXIFLOXACIN], in assay [4], the IC50 was determined as 0.25 µM.

On to `CC(C)C[C@H](N)C(=O)NS(=O)(=O)OC[C@H]1OC[C@@H](CCCn2cc(-c3ccc(OC(F)(F)F)cc3)nn2)[C@H](O)[C@@H]1O`, for which the outcome in the assay on Staphylococcus aureus [1], in the assay with Candida albicans and in the assay on Escherichia coli [3] was inactive. On Leucine--tRNA ligase, the Ki worked out at 0.0178 µM. Moreover, the inhibition at 128 µM in assay [2] was found to be 27.8%.

In the case of `CC(C)C[C@H](N)C(=O)NS(=O)(=O)OC[C@H]1OC[C@@H](CCCn2cc(-c3cccnc3)nn2)[C@H](O)[C@@H]1O`, the outcome in the assay with Staphylococcus aureus [1], in the assay on Candida albicans and with Escherichia coli [3] was inactive. Moreover, the Ki at Leucine--tRNA ligase amounted to 0.0316 µM. In addition, the inhibition at 128 µM in assay [2] is 16.9%.

On to `C[C@H]1c2cccc(O)c2C(=O)C2=C(O)[C@]3(O)C(=O)C(C(N)=O)=C(O)[C@@H](N(C)C)[C@@H]3[C@@H](O)[C@@H]21` [DOXYCYCLINE], for which the figures for the IC50 in the assay with Staphylococcus aureus [5] and with Escherichia coli [6] were 0.11 µM and 0.73 µM, respectively.

As for `CCCCCc1ccc(-c2cn(CCC[C@@H]3CO[C@H](COS(=O)(=O)NC(=O)[C@@H](N)CC(C)C)[C@@H](O)[C@H]3O)nn2)cc1`, the result with Staphylococcus aureus [1], with Candida albicans and in the assay with Escherichia coli [3] was inactive. Also, the Ki at Leucine--tRNA ligase worked out at 0.00551 µM. In assay [4], the concentration for half-maximal inhibition (IC50) came out at 24.7 µM. Further, the inhibition at 128 µM in assay [2] worked out at 86.1%.

Broadly, the inhibition is the change of the read-out against control, counted positive when it falls. In general, IC50 refers to the midpoint of a concentration-inhibition curve.
